Assay results as given in ChEMBL document CHEMBL5131497, “Design, Synthesis, and Characterization of TNP-2198, a Dual-Targeted Rifamycin-Nitroimidazole Conjugate with Potent Activity against Microaerophilic and Anaerobic Bacterial Pathogens” (J Med Chem, 2022).
Values after ≈ are worked out from the molar mass of the structure shown.

Tests used:
Syrian golden hamster = test: Antibacterial activity against Clostridioides difficile UNT-103-1 infected in Syrian hamster assessed as mortality at 20 mg/kg, po administered once a daily for 5 days after 18 hrs post 10 mg/kg clindamycin treatment and measured upto 21 days; format: functional, Mesocricetus auratus; conditions: time <= 21 day
Summary of the method: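 Male Golden Syrian hamsters (80-90 g), housed singly, were gavaged with C. difficile UNT103-1 grown in sporulation medium broth and diluted to OD600 1 in prereduced broth. […] From 18 h later, drug or vehicle was given by oral gavage once daily for 5 days. Survival was recorded through day 21.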

Actinomyces naeslundii = test: Antibacterial activity against Actinomyces naeslundii ATCC 1210; format: functional
Clostridioides difficile [1] = test: Antibacterial activity against Clostridioides difficile clinical isolate China; format: functional
Helicobacter pylori [2] = test: Antibacterial activity against Helicobacter pylori clinical isolate USA; format: functional
Helicobacter pylori [3] = test: Antibacterial activity against Helicobacter pylori clinical isolate China; format: functional
Staphylococcus aureus = test: Antibacterial activity against Staphylococcus aureus ATCC 29213; format: functional
Clostridioides difficile [4] = test: Antibacterial activity against Clostridioides difficile ATCC 9689; format: functional
Clostridioides difficile [5] = test: Antibacterial activity against rifampicin-resistant Clostridioides difficile harboring rpoBQ489K mutant; format: functional
Helicobacter pylori [6] = test: Antibacterial activity against Helicobacter pylori ATCC 700392 at 1:1 compound to metronidazole molar ratio measured after 5 days in presence of metronidazole by agar dilution method; format: functional; conditions: ATCC 700392, 120 h, time 5 day
Summary of the method: (§1)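 Agar dilution per CLSI. Wild-type ATCC 700392 (CB1531) and its derivatives carry defined resistance determinants. Drugs, alone or in 1:1 molar mixtures, were diluted 2-fold from 100× stocks into Mueller–Hinton agar with aged (≥2 weeks) sheep blood (5% v/v). MIC read after 5 days at 35 °C under microaerobic conditions from a campylobacter gas-generating system.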

Helicobacter pylori [7] = test: Antibacterial activity against metronidazole-resistant Helicobacter pylori CB1573 harboring rdxAR16S mutant measured after 5 days by agar dilution method; format: functional; conditions: CB1573, 120 h, time 5 day; summary of the method: as §1
Helicobacter pylori [8] = test: Antibacterial activity against metronidazole-resistant Helicobacter pylori CB1573 harboring rdxAR16S mutant at 1:1 compound to metronidazole molar ratio measured after 5 days in presence of metronidazole by agar dilution method; format: functional; conditions: CB1573, 120 h, time 5 day; summary of the method: as §1
Helicobacter pylori [9] = test: Antibacterial activity against rifampicin-resistant Helicobacter pylori CB1903 harboring rpoBD530V mutant measured after 5 days by agar dilution method; format: functional; conditions: CB1903, 120 h, time 5 day; summary of the method: as §1
Helicobacter pylori [10] = test: Antibacterial activity against rifampicin-resistant Helicobacter pylori CB1902 harboring rpoBV149F mutant at 1:1 compound to metronidazole molar ratio measured after 5 days in presence of metronidazole by agar dilution method; format: functional; conditions: CB1902, 120 h, time 5 day; summary of the method: as §1
Helicobacter pylori [11] = test: Antibacterial activity against rifampicin-resistant Helicobacter pylori CB1903 harboring rpoBD530V mutant at 1:1 compound to metronidazole molar ratio measured after 5 days in presence of metronidazole by agar dilution method; format: functional; conditions: CB1903, 120 h, time 5 day; summary of the method: as §1
Helicobacter pylori [12] = test: Antibacterial activity against rifampicin-resistant Helicobacter pylori CB1614 harboring rpoBL525I/D530N at 1:1 compound to metronidazole molar ratio measured after 5 days in presence of metronidazole by agar dilution method; format: functional; conditions: CB1614, 120 h, time 5 day; summary of the method: as §1
Clostridioides difficile [13] = test: Antibacterial activity against rifampicin-resistant Clostridioides difficile CB1934 harboring rpoBQ489K mutant measured after 3 days; format: functional; conditions: CB1934, 72 h, time 3 day
Clostridioides difficile [14] = test: Antibacterial activity against rifampicin-resistant Clostridioides difficile CB1934 harboring rpoBQ489K mutant at 1:1 compound to metronidazole molar ratio measured after 3 days in presence of metronidazole; format: functional; conditions: CB1934, 72 h, time 3 day
Clostridioides difficile [15] = test: Antibacterial activity against fluoroquinolone-resistant Clostridioides difficile CB1939 at 1:1 compound to metronidazole molar ratio measured after 3 days in presence of metronidazole; format: functional; conditions: CB1939, 72 h, time 3 day
Clostridioides difficile [16] = test: Antibacterial activity against fluoroquinolone-resistant Clostridioides difficile CB1941 harboring gyrAD71Y/T82A mutant measured after 3 days; format: functional; conditions: CB1941, 72 h, time 3 day
Clostridioides difficile [17] = test: Antibacterial activity against fluoroquinolone-resistant Clostridioides difficile CB1941 harboring gyrAD71Y/T82A mutant at 1:1 compound to metronidazole molar ratio measured after 3 days in presence of metronidazole; format: functional; conditions: CB1941, 72 h, time 3 day
Clostridioides difficile [18] = test: Antibacterial activity against rifampicin/fluoroquinolone-resistant Clostridioides difficile CB1940 harboring rpoBQ489K/gyrAA118S mutant measured after 3 days; format: functional; conditions: CB1940, 72 h, time 3 day
Clostridioides difficile [19] = test: Antibacterial activity against rifampicin/fluoroquinolone-resistant Clostridioides difficile CB1940 harboring rpoBQ489K/gyrAA118S mutant at 1:1 compound to metronidazole molar ratio measured after 3 days in presence of metronidazole; format: functional; conditions: CB1940, 72 h, time 3 day
Clostridioides difficile [20] = test: Antibacterial activity against rifampicin/fluoroquinolone-resistant Clostridioides difficile CB1942 harboring rpoBQ489K/gyrAD71Y/T82A mutant measured after 3 days; format: functional; conditions: CB1942, 72 h, time 3 day
Clostridioides difficile [21] = test: Antibacterial activity against rifampicin/fluoroquinolone-resistant Clostridioides difficile CB1942 harboring rpoBQ489K/gyrAD71Y/T82A mutant at 1:1 compound to metronidazole molar ratio measured after 3 days in presence of metronidazole; format: functional; conditions: CB1942, 72 h, time 3 day
[22] = tested on: Bacteroides thetaiotaomicron; test: Antibacterial activity against metronidazole-resistant Bacteroides thetaiotaomicron MMX 3409; format: functional
Bacteroides uniformis = test: Antibacterial activity against Bacteroides uniformis MMX 1277; format: functional
Bifidobacterium longum = test: Antibacterial activity against Bifidobacterium longum ATCC 15707; format: functional
Fusobacterium nucleatum = test: Antibacterial activity against Fusobacterium nucleatum ATCC 25586; format: functional
Gardnerella vaginalis [23] = test: Antibacterial activity against Gardnerella vaginalis ATCC 14018; format: functional
Gardnerella vaginalis [24] = test: Antibacterial activity against Gardnerella vaginalis ATCC 49145; format: functional
Peptostreptococcus sp. = test: Antibacterial activity against Peptostreptococcus magnus ATCC 14956; format: functional
[25] = tested on: Porphyromonas asaccharolytica; test: Antibacterial activity against metronidazole-resistant Prevotella asaccharolytica MMX 3552; format: functional
Prevotella bivia = test: Antibacterial activity against Prevotella bivia ATCC 29303/MMX 5718; format: functional
Prevotella disiens [26] = test: Antibacterial activity against Prevotella disiens MMX 3457; format: functional
Prevotella disiens [27] = test: Antibacterial activity against Prevotella disiens MMX 3446; format: functional
Prevotella intermedia = test: Antibacterial activity against Prevotella intermedia ATCC 25611 MMX 3002; format: functional
Veillonella parvula = test: Antibacterial activity against Veillonella parvula ATCC 17745 MMX 1272; format: functional
Clostridioides difficile [28] = test: Antibacterial activity against Clostridioides difficile BAA 1382; format: functional

In the case of `CN[C@H](CC(C)C)C(=O)N[C@H]1C(=O)N[C@@H](CC(N)=O)C(=O)N[C@H]2C(=O)N[C@H]3C(=O)N[C@H](C(=O)N[C@H](C(=O)O)c4cc(O)cc(O)c4-c4cc3ccc4O)[C@H](O)c3ccc(c(Cl)c3)Oc3cc2cc(c3O[C@@H]2O[C@H](CO)[C@@H](O)[C@H](O)[C@H]2O[C@H]2C[C@](C)(N)[C@H](O)[C@H](C)O2)Oc2ccc(cc2Cl)[C@H]1O` [VANCOMYCIN], the Activity (Syrian golden hamster) is reported as 80%.

`CO[C@H]1/C=C/O[C@@]2(C)Oc3c(C)c(O)c4c(O)c(c(/C=N/N5CCN(C)CC5)c(O)c4c3C2=O)NC(=O)/C(C)=C\C=C\[C@H](C)[C@H](O)[C@@H](C)[C@@H](O)[C@@H](C)[C@H](OC(C)=O)[C@@H]1C` [RIFAMPIN] showed an MIC (Actinomyces naeslundii) of 0.03 µg/mL (≈ 0.0365 µM), an MIC (Clostridioides difficile [1]) of 0.06 µg/mL (≈ 0.0729 µM) and an MIC90 (Clostridioides difficile [1]) of at least 128 µg/mL. The MIC (Helicobacter pylori [2]) was at least 0.007 µg/mL, the MIC (Helicobacter pylori [3]) was at most 0.06 µg/mL and the MIC90 (Helicobacter pylori [3]) was 0.5 µg/mL (≈ 0.608 µM). The MIC (Staphylococcus aureus) was 0.008 µg/mL (≈ 0.00972 µM), the MIC (Clostridioides difficile [4]) was 0.001 µg/mL (≈ 0.00122 µM) and the MIC (Clostridioides difficile [5]) was 0.25 µg/mL (≈ 0.304 µM). The MIC (Helicobacter pylori [6]) was 0.5 µg/mL, the MIC (Helicobacter pylori [7]) was 0.5 µg/mL (≈ 0.608 µM) and the MIC (Helicobacter pylori [8]) was 0.25 µg/mL. For the same compound, the MIC (Helicobacter pylori [9]) was over 32 µg/mL, the MIC (Helicobacter pylori [10]) was 8 µg/mL and the MIC (Helicobacter pylori [11]) was 16 µg/mL. For the same compound, the MIC (Helicobacter pylori [12]) was 8 µg/mL, the MIC (Clostridioides difficile [13]) was over 32 µg/mL and the MIC (Clostridioides difficile [14]) was 2 µg/mL. The MIC (Clostridioides difficile [15]) was at most 0.03 µg/mL, the MIC (Clostridioides difficile [16]) was at most 0.03 µg/mL and the MIC (Clostridioides difficile [17]) was at most 0.03 µg/mL. The MIC (Clostridioides difficile [18]) was over 32 µg/mL, the MIC (Clostridioides difficile [19]) was 2 µg/mL and the MIC (Clostridioides difficile [20]) was over 32 µg/mL. The MIC (Clostridioides difficile [21]) was 2 µg/mL, the MIC [22] was 0.5 µg/mL (≈ 0.608 µM) and the MIC (Bacteroides uniformis) was 0.5 µg/mL (≈ 0.608 µM). It also gave an MIC (Bifidobacterium longum) of 0.5 µg/mL (≈ 0.608 µM), an MIC (Fusobacterium nucleatum) of 0.5 µg/mL (≈ 0.608 µM) and an MIC (Gardnerella vaginalis [23]) of 0.5 µg/mL (≈ 0.608 µM). It also gave an MIC (Gardnerella vaginalis [24]) of 0.5 µg/mL (≈ 0.608 µM), an MIC (Peptostreptococcus sp.) of 1 µg/mL (≈ 1.22 µM) and an MIC [25] of 0.004 µg/mL (≈ 0.00486 µM). For the same compound, the MIC (Prevotella bivia) was 0.5 µg/mL (≈ 0.608 µM), the MIC (Prevotella disiens [26]) was 0.5 µg/mL (≈ 0.608 µM) and the MIC (Prevotella disiens [27]) was 0.12 µg/mL (≈ 0.146 µM). The MIC (Prevotella intermedia) was 0.12 µg/mL (≈ 0.146 µM), the MIC (Veillonella parvula) was 4 µg/mL (≈ 4.86 µM) and the MIC (Clostridioides difficile [28]) was 0.001 µg/mL (≈ 0.00122 µM).
